Assay results: ChEMBL document CHEMBL3992563, “Piperazines as nootropic agents: New derivatives of the potent cognition-enhancer DM235 carrying hydrophilic substituents” (Bioorg Med Chem, 2017)

How the values were obtained:
Mus musculus [1] = experiment: Cognition enhancing effect in sc dosed CD-1 albino mouse assessed as reversal of scopolamine-induced amnesia treated 20 mins prior to training session followed by scopolamine challenge immediately after training session by passive avoidance test; type: functional; settings: CD-1, sc, read-out: MED
In short: (§1)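 Mouse passive-avoidance test using a modified Jarvik–Kopp protocol. Drug in saline with 10% DMSO, given s.c. 20 min before training in a 1:10 dilution series up to 10 mg/kg. Scopolamine 1.5 mg/kg i.p. given right after the punishment/training session. Saline controls got an extra saline injection. Each value is the mean of 12–14 mice; the read-out is minimal effective dose.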

[2] = Half life in PBS at 1 uM by LC-MS/MS analysis; type: physicochemical
In short: (§2)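 Analyte at 1 µM final in PBS or in plasma from male Sprague-Dawley rats (plasma stored at −80 °C), incubated at 37 °C. Sampled in triplicate at 0, 30, 60 and 120 min, then internal standard added. Quantified by ESI-positive LC-MS/MS in MRM mode (C18 column, formic acid/acetonitrile gradient) against calibration from 0–1.00 µM. Enalapril checked plasma hydrolytic activity; t1/2 extrapolated from concentration-time curves.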

Mus musculus [3] = experiment: Potency index, ratio of piracetam MED to compound MED for cognition enhancing effect in sc dosed CD-1 albino mouse; type: functional
[4] = Stability in Sprague-Dawley rat plasma assessed as parent compound remaining at 1 uM after 60 mins by LC-MS/MS analysis; type: ADME, cell-free; settings: read-out: Stability; in short: as §2
Mus musculus [5] = experiment: Toxicity in sc dosed CD-1 albino mouse assessed as effect on spontaneous motility at cognition enhancing MED by hole-board test; type: organism-based; settings: in vivo
Mus musculus [6] = experiment: Toxicity in sc dosed CD-1 albino mouse assessed as gross behavior abnormality at cognition enhancing MED; type: organism-based; settings: in vivo
Mus musculus [7] = experiment: Cognition enhancing effect in sc dosed CD-1 albino mouse assessed as reversal of scopolamine-induced amnesia by measuring difference between training session and retention session time at MED treated 20 mins prior to training session followed by scopolamine challenge immediately after training session by passive avoidance test; type: functional; in short: as §1
Mus musculus [8] = experiment: Toxicity in sc dosed CD-1 albino mouse assessed as effect on motor co-ordination at cognition enhancing MED by rota rod test; type: organism-based; settings: in vivo
[9] = Half life in Sprague-Dawley rat plasma at 1 uM by LC-MS/MS analysis; type: ADME, cell-free; in short: as §2
Mus musculus [10] = experiment: Cognition enhancing effect in ip dosed mouse assessed as reversal of scopolamine-induced amnesia treated 20 mins prior to training session followed by scopolamine challenge immediately after training session by passive avoidance test; type: functional; settings: read-out: MED
Mus musculus [11] = experiment: Cognition enhancing effect in […] mouse assessed as reversal of scopolamine-induced amnesia by measuring difference between training session and retention session time at MED treated 20 mins prior to training session followed by scopolamine challenge immediately after training session by passive avoidance test
[12] = Stability in Sprague-Dawley rat plasma assessed as parent compound remaining at 1 uM after 2 hrs by LC-MS/MS analysis; type: ADME, cell-free; settings: read-out: Stability; in short: as §2
Plasma [13] = experiment: Drug metabolism in Sprague-Dawley rat plasma assessed as 1-(4-Benzoyl-3-(hydroxymethyl)piperazin-1-yl)propan-1-one formation at 1 uM after 60 mins by LC-MS/MS analysis; type: ADME, cell-free; settings: 1 h; in short: as §2
Plasma [14] = experiment: Drug metabolism in Sprague-Dawley rat plasma assessed as 1-(4-Benzoyl-2-(hydroxymethyl)piperazin-1-yl)propan-1-one formation at 1 uM after 60 mins by LC-MS/MS analysis; type: ADME, cell-free; settings: 1 h; in short: as §2
Plasma [15] = experiment: Drug metabolism in Sprague-Dawley rat plasma assessed as 1-(4-(4-Fluorophenylsulfonyl)-3-(hydroxymethyl)piperazin-1-yl)ethanone formation at 1 uM after 60 mins by LC-MS/MS analysis; type: ADME, cell-free; settings: 1 h; in short: as §2
Plasma [16] = experiment: Drug level in Sprague-Dawley rat plasma treated with (4-Benzoyl-1-propionylpiperazin-2-yl)methyl acetate at 1 uM after 60 mins by LC-MS/MS analysis; type: ADME, cell-free; settings: 1 h; in short: as §2
Plasma [17] = experiment: Drug metabolism in Sprague-Dawley rat plasma assessed as 1-(4-(4-Fluorophenylsulfonyl)-2-(hydroxymethyl)piperazin-1-yl)ethanone formation at 1 uM after 60 mins by LC-MS/MS analysis; type: ADME, cell-free; settings: 1 h; in short: as §2

| SMILES | minimal effective dose (Mus musculus [1]) [mg/kg] | half-life at 1 µM [2] [min] | Ratio (Mus musculus [3]) | Activity (Mus musculus [5]) | Activity (Mus musculus [6]) | Time (Mus musculus [7]) [s] | Activity (Mus musculus [8]) | half-life at 1 µM [9] [min] | minimal effective dose (Mus musculus [10]) [mg/kg] | also measured |
| --- | --- | --- | --- | --- | --- | --- | --- | --- | --- | --- |
| CCOC(=O)C1CN(C(=O)c2ccccc2)CCN1C(=O)CC (stereo not drawn) | 1 | ≥ 240 | 3 - 300 | Non-Toxic | Non-Toxic | 51.1 | Non-Toxic | 12 |  | remaining at 1 h, 1 µM [4]: < 50% |
| CCOC(=O)C1CN(C(C)=O)CCN1S(=O)(=O)c1ccc(F)cc1 (stereo not drawn) | 0.1 | ≥ 240 | 3 - 300 | Non-Toxic | Non-Toxic | 55.7 | Non-Toxic | 21 |  | remaining at 1 h, 1 µM [4]: < 50% |
| CC(=O)N1CCN(S(=O)(=O)c2ccc(F)cc2)CC1 |  | ≥ 240 |  |  |  |  |  | ≥ 240 | 0.01 |  |
| CC(=O)NC1CCN(S(=O)(=O)c2ccc(F)cc2)CC1 [SAPUNIFIRAM] |  |  |  |  |  |  |  |  | 0.01 |  |
| CCC(=O)N1CCN(C(=O)c2ccccc2)C(C)C1 (stereo not drawn) |  |  |  |  |  |  |  |  | 0.1 | Time (Mus musculus [11]): 60.2 s |
| CCC(=O)N1CCN(C(=O)c2ccccc2)C(COC(C)=O)C1 (stereo not drawn) | > 10 | ≥ 240 |  | Non-Toxic | Non-Toxic |  | Non-Toxic | 100 |  | remaining at 2 h, 1 µM [12]: 50%; Drug metabolism (Plasma [13]): Metabolite_Detected |
| CC(=O)OC[C@@H]1CN(C(C)=O)CCN1S(=O)(=O)c1ccc(F)cc1 | 1 |  |  |  |  | 64.5 |  |  |  |  |
| CCC(=O)N1CCN(C(=O)c2ccccc2)CC1C (stereo not drawn) |  |  |  |  |  |  |  |  | > 10 |  |
| CCC(=O)N1CCN(C(=O)c2ccccc2)CC1COC(C)=O (stereo not drawn) | 1 | ≥ 240 | 3 - 300 | Non-Toxic | Non-Toxic | 62.2 | Non-Toxic | 154 |  | remaining at 2 h, 1 µM [12]: 60%; Drug metabolism (Plasma [14]): Metabolite_Detected |
| NC(=O)CN1CCCC1=O [PIRACETAM] |  |  |  |  |  |  |  |  | 30 | Time (Mus musculus [11]): 82.4 s |
| CC(=O)OCC1CN(C(C)=O)CCN1S(=O)(=O)c1ccc(F)cc1 (stereo not drawn) | 0.1 | ≥ 240 | 3 - 300 | Non-Toxic | Non-Toxic | 56.8 | Non-Toxic | 29 |  | remaining at 2 h, 1 µM [12]: ≤ 10%; Drug metabolism (Plasma [15]): Metabolite_Detected |
| CCC(=O)N1CCN(C(=O)c2ccccc2)[C@H](CO)C1 | 1 |  |  |  |  | 58.8 |  |  |  |  |
| CCOC(=O)C1CN(S(=O)(=O)c2ccc(F)cc2)CCN1C(C)=O (stereo not drawn) | 1 | ≥ 240 | 3 - 300 | Non-Toxic | Non-Toxic | 50.1 | Non-Toxic | 37 |  | remaining at 1 h, 1 µM [4]: < 50% |
| CCC(=O)N1CCN(C(=O)c2ccccc2)CC1CO (stereo not drawn) | 10 | ≥ 240 | 3 - 300 | Non-Toxic | Non-Toxic | 72.7 | Non-Toxic | ≥ 240 |  | Drug metabolism (Plasma [16]): Metabolite_Detected |
| CC(=O)OC[C@H]1CN(C(C)=O)CCN1S(=O)(=O)c1ccc(F)cc1 | 1 |  |  |  |  | 70.6 |  |  |  |  |
| O=C1CCC2CN(S(=O)(=O)c3ccc(F)cc3)CCN12 (stereo not drawn) [UNIFIRAM] |  |  |  |  |  |  |  |  | 0.001 |  |
| CC(=O)OCC1CN(S(=O)(=O)c2ccc(F)cc2)CCN1C(C)=O (stereo not drawn) | > 10 | ≥ 240 |  | Non-Toxic | Non-Toxic |  | Non-Toxic | 30 |  | remaining at 2 h, 1 µM [12]: ≤ 10%; Drug metabolism (Plasma [17]): Metabolite_Detected |
| CCOC(=O)[C@H](CCc1ccccc1)N[C@@H](C)C(=O)N1CCC[C@H]1C(=O)O [ENALAPRIL] |  | ≥ 240 |  |  |  |  |  | 94 |  |  |
| CC(=O)N1CCN(S(=O)(=O)c2ccc(F)cc2)CC1C (stereo not drawn) |  |  |  |  |  |  |  |  | 1 | Time (Mus musculus [11]): 83.9 s |
| COCC1CN(S(=O)(=O)c2ccc(F)cc2)CCN1C(C)=O (stereo not drawn) | > 10 | ≥ 240 |  | Non-Toxic | Non-Toxic |  | Non-Toxic | ≥ 240 |  |  |
| CCC(=O)N1CCN(C(=O)c2ccccc2)C(COC)C1 (stereo not drawn) | 1 | ≥ 240 | 3 - 300 | Non-Toxic | Non-Toxic | 73.4 | Non-Toxic | ≥ 240 |  |  |
| CCC(=O)N1CCN(C(=O)c2ccccc2)[C@@H](CO)C1 | 1 |  |  |  |  | 55 |  |  |  |  |
| CCOC(=O)C1CN(C(=O)CC)CCN1C(=O)c1ccccc1 (stereo not drawn) | 1 | ≥ 240 | 3 - 300 | Non-Toxic | Non-Toxic | 56.6 | Non-Toxic | 26 |  | remaining at 1 h, 1 µM [4]: < 50% |
| CCC(=O)N1CCN(C(=O)c2ccccc2)CC1 [SUNIFIRAM] |  | ≥ 240 |  |  |  |  |  | ≥ 240 | 0.001 |  |
| CCC(=O)N1CCN(C(=O)c2ccccc2)CC1COC (stereo not drawn) | 10 | ≥ 240 | 3 - 300 | Non-Toxic | Non-Toxic | 79.7 | Non-Toxic | ≥ 240 |  |  |
| COCC1CN(C(C)=O)CCN1S(=O)(=O)c1ccc(F)cc1 (stereo not drawn) | 1 | ≥ 240 | 3 - 300 | Non-Toxic | Non-Toxic | 76.5 | Non-Toxic | ≥ 240 |  |  |
| CC(=O)N1CCN(S(=O)(=O)c2ccc(F)cc2)C(C)C1 (stereo not drawn) |  |  |  |  |  |  |  |  | 0.1 | Time (Mus musculus [11]): 82.6 s |
